For 14 compounds, MIC80 results are on record in ChEMBL document CHEMBL4138161, “Discovery of simplified sampangine derivatives as novel fungal biofilm inhibitors” (Eur J Med Chem, 2018).

The structures appear in SMILES notation. In brackets after ≈: the same amount, converted by molar mass.

Holding throughout (format): functional
One assay concerns Candida parapsilosis. The experiment in a line: Antifungal activity against Candida parapsilosis 22019 after 24 hrs by spectrophotometric analysis. Conditions: Lodderomyces parapsilosis, 22019, 24 h. A digest of the protocol:
(§1)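 Broth microdilution in RPMI 1640, inoculum 5×10^3 CFU/mL, compounds from 6.4 mg/mL DMSO stocks, 35 ℃ for 24 h. Growth read as OD600; MIC80 taken as lowest concentration giving 80% growth inhibition. Triplicate.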

For another assay, the system named is Nakaseomyces glabratus. Kind of assay: Antifungal activity against Candida glabrata 537 after 24 hrs by spectrophotometric analysis. Conditions: Nakaseomyces glabratus, 537, 24 h. A digest of the protocol:
as §1

A further assay relates to Nannizzia gypsea. Kind of assay: Antifungal activity against Microsporum gypseum Cmccfmza after 24 hrs by spectrophotometric analysis. A digest of the protocol:
as §1

Another assay concerns Trichophyton rubrum. The experiment in a line: Antifungal activity against Trichophyton rubrum Cmccftla after 24 hrs by spectrophotometric analysis. A digest of the protocol:
as §1

For the next assay, the system named is Cryptococcus neoformans. Kind of assay: Antifungal activity against Cryptococcus neoformans 32609 after 24 hrs by spectrophotometric analysis. Conditions: Cryptococcus neoformans, 32609, 24 h. A digest of the protocol: as §1
The test system of a further assay is Aspergillus fumigatus. Kind of assay: Antifungal activity against Aspergillus fumigatus 07544 after 24 hrs by spectrophotometric analysis. Conditions: Aspergillus fumigatus, 07544, 24 h. A digest of the protocol:
as §1

The next assay has as its system Candida albicans. Kind of assay: Antifungal activity against Candida albicans SC5314 after 24 hrs by spectrophotometric analysis. Conditions: SC5314, 24 h. A digest of the protocol: as §1

For `CC(C)c1cnc2c(c1)C(=O)c1sc([N+](=O)[O-])cc1C2=O`, the MIC80 (usually the lowest concentration that inhibits either 80% of growth or 80% of the strains tested, depending on the study) in the assay on Candida parapsilosis came to 4 mg/L (≈ 13.2 µM); in the assay with Nakaseomyces glabratus, 4 mg/L (≈ 13.2 µM); with Nannizzia gypsea, 1 mg/L (≈ 3.31 µM); in the assay with Trichophyton rubrum it was 1 mg/L (≈ 3.31 µM); against Cryptococcus neoformans it was 0.5 mg/L (≈ 1.65 µM); with Aspergillus fumigatus, 4 mg/L (≈ 13.2 µM). The compound further came in with an MIC80 against Candida albicans of 2 mg/L (≈ 6.62 µM).
As for `CCCCc1ccnc2c1C(=O)c1sc([N+](=O)[O-])cc1C2=O`, the MIC80 amounted to 1 mg/L (≈ 3.16 µM) in the assay on Candida parapsilosis; 4 mg/L (≈ 12.6 µM) with Nakaseomyces glabratus; 2 mg/L (≈ 6.32 µM) against Nannizzia gypsea; 4 mg/L (≈ 12.6 µM) with Trichophyton rubrum; 0.5 mg/L (≈ 1.58 µM) against Cryptococcus neoformans; 64 mg/L (≈ 202 µM) against Aspergillus fumigatus. Also, the MIC80 against Candida albicans worked out at 1 mg/L (≈ 3.16 µM).
As for `O=C1c2cc([N+](=O)[O-])sc2C(=O)c2c(-c3ccccc3[N+](=O)[O-])ccnc21`, the MIC80 in the assay with Candida parapsilosis was above 64 mg/L; against Nakaseomyces glabratus it was above 64 mg/L; in the assay with Nannizzia gypsea, 8 mg/L (≈ 21 µM); against Trichophyton rubrum, 16 mg/L (≈ 42 µM); with Cryptococcus neoformans it was 4 mg/L (≈ 10.5 µM); against Aspergillus fumigatus, 64 mg/L (≈ 168 µM). The MIC80 against Candida albicans came out at 16 mg/L (≈ 42 µM).
For `CN(C)c1ccc(-c2ccnc3c2C(=O)c2sc([N+](=O)[O-])cc2C3=O)cc1`, the MIC80 is 32 mg/L (≈ 84.3 µM) in the assay on Candida parapsilosis; above 64 mg/L against Nakaseomyces glabratus; 16 mg/L (≈ 42.2 µM) against Nannizzia gypsea; 4 mg/L (≈ 10.5 µM) against Trichophyton rubrum; 16 mg/L (≈ 42.2 µM) with Cryptococcus neoformans; above 64 mg/L in the assay with Aspergillus fumigatus. Further, in the assay on Candida albicans, the MIC80 was determined as 32 mg/L (≈ 84.3 µM).
`CC(C)(C)OC(=O)/C=C\c1ccnc2c1C(=O)c1sc([N+](=O)[O-])cc1C2=O`: the MIC80 with Candida parapsilosis is above 64 mg/L; with Nakaseomyces glabratus, above 64 mg/L; with Nannizzia gypsea, 4 mg/L (≈ 10.4 µM); against Trichophyton rubrum, 4 mg/L (≈ 10.4 µM); with Cryptococcus neoformans, 4 mg/L (≈ 10.4 µM); in the assay with Aspergillus fumigatus, above 64 mg/L. The compound also had an MIC80 with Candida albicans of 32 mg/L (≈ 82.8 µM).
For the compound `O=C1c2cc([N+](=O)[O-])sc2C(=O)c2c(-c3ccccc3)ccnc21`, the MIC80 was determined as 8 mg/L (≈ 23.8 µM) with Candida parapsilosis; 16 mg/L (≈ 47.6 µM) against Nakaseomyces glabratus; 4 mg/L (≈ 11.9 µM) against Nannizzia gypsea; 8 mg/L (≈ 23.8 µM) in the assay with Trichophyton rubrum; 4 mg/L (≈ 11.9 µM) in the assay on Cryptococcus neoformans; 32 mg/L (≈ 95.1 µM) in the assay on Aspergillus fumigatus. Besides, the MIC80 in the assay with Candida albicans worked out at 8 mg/L (≈ 23.8 µM).
With `CC(C)(C)OC(=O)N1CCC(c2ccnc3c2C(=O)c2sc([N+](=O)[O-])cc2C3=O)CC1`, the MIC80 in the assay with Candida parapsilosis is above 64 mg/L; in the assay on Nakaseomyces glabratus it was above 64 mg/L; in the assay with Nannizzia gypsea it was 16 mg/L (≈ 36.1 µM); with Trichophyton rubrum, 8 mg/L (≈ 18 µM); with Cryptococcus neoformans, 8 mg/L (≈ 18 µM); in the assay on Aspergillus fumigatus it was above 64 mg/L. The same compound registered an MIC80 in the assay with Candida albicans of 32 mg/L (≈ 72.2 µM).
`COc1ccccc1-c1ccnc2c1C(=O)c1sc([N+](=O)[O-])cc1C2=O`: the MIC80 was 16 mg/L (≈ 43.7 µM) with Candida parapsilosis; above 64 mg/L in the assay on Nakaseomyces glabratus; 16 mg/L (≈ 43.7 µM) against Nannizzia gypsea; 16 mg/L (≈ 43.7 µM) in the assay with Trichophyton rubrum; 8 mg/L (≈ 21.8 µM) against Cryptococcus neoformans; 16 mg/L (≈ 43.7 µM) in the assay on Aspergillus fumigatus. Also, the MIC80 against Candida albicans was found to be 16 mg/L (≈ 43.7 µM).
As to `Cc1ccnc2c1C(=O)c1sccc1C2=O`, the MIC80 against Candida parapsilosis is above 64 mg/L; in the assay on Nakaseomyces glabratus it was 8 mg/L (≈ 34.9 µM); with Nannizzia gypsea, above 64 mg/L; against Trichophyton rubrum, 4 mg/L (≈ 17.4 µM); in the assay on Cryptococcus neoformans, 16 mg/L (≈ 69.8 µM); against Aspergillus fumigatus it was 16 mg/L (≈ 69.8 µM). The same compound came in with an MIC80 with Candida albicans of 16 mg/L (≈ 69.8 µM).
In the case of `Cc1cc[n+]([O-])c2c1C(=O)c1sc([N+](=O)[O-])cc1C2=O`, the MIC80 against Candida parapsilosis is 32 mg/L (≈ 110 µM); against Nakaseomyces glabratus, 64 mg/L (≈ 220 µM); against Nannizzia gypsea, 4 mg/L (≈ 13.8 µM); with Trichophyton rubrum, 8 mg/L (≈ 27.6 µM); in the assay with Cryptococcus neoformans it was 4 mg/L (≈ 13.8 µM); against Aspergillus fumigatus it was above 64 mg/L. The MIC80 in the assay on Candida albicans was 8 mg/L (≈ 27.6 µM).
With `Cc1ccnc2c1C(=O)c1sc(N)cc1C2=O`, the MIC80 is above 64 mg/L against Candida parapsilosis; above 64 mg/L against Nakaseomyces glabratus; above 64 mg/L in the assay on Nannizzia gypsea; 8 mg/L (≈ 32.7 µM) in the assay on Trichophyton rubrum; above 64 mg/L with Cryptococcus neoformans; above 64 mg/L in the assay with Aspergillus fumigatus. This compound also yielded an MIC80 with Candida albicans above 64 mg/L.
Regarding `O=C1c2cc([N+](=O)[O-])sc2C(=O)c2c(C(Br)Br)ccnc21`, the MIC80 with Candida parapsilosis is 32 mg/L (≈ 74.1 µM); in the assay on Nakaseomyces glabratus, 16 mg/L (≈ 37 µM); against Nannizzia gypsea, 16 mg/L (≈ 37 µM); with Trichophyton rubrum, 32 mg/L (≈ 74.1 µM); with Cryptococcus neoformans, 32 mg/L (≈ 74.1 µM); in the assay with Aspergillus fumigatus it was 64 mg/L (≈ 148 µM). Besides, the MIC80 against Candida albicans stood at 32 mg/L (≈ 74.1 µM).
With `Cc1ccnc2c1C(=O)c1occc1C2=O`, the MIC80 with Candida parapsilosis was above 64 mg/L; against Nakaseomyces glabratus it was above 64 mg/L; against Nannizzia gypsea it was above 64 mg/L; with Trichophyton rubrum, above 64 mg/L; with Cryptococcus neoformans, 64 mg/L (≈ 300 µM); in the assay on Aspergillus fumigatus, above 64 mg/L. Moreover, the MIC80 in the assay on Candida albicans is above 64 mg/L.
Consider `Cc1ccnc2c1C(=O)c1sc([N+](=O)[O-])cc1C2=O`, for which the MIC80 against Candida parapsilosis is 1 mg/L (≈ 3.65 µM); against Nakaseomyces glabratus it was 1 mg/L (≈ 3.65 µM); in the assay with Nannizzia gypsea, 2 mg/L (≈ 7.29 µM); against Trichophyton rubrum it was 0.5 mg/L (≈ 1.82 µM); with Cryptococcus neoformans it was 0.5 mg/L (≈ 1.82 µM); against Aspergillus fumigatus it was 2 mg/L (≈ 7.29 µM). Moreover, the MIC80 with Candida albicans stood at 0.25 mg/L (≈ 0.912 µM).
